The text below walks through data of ChEMBL document CHEMBL1148815, “New series of antiprion compounds: pyrazolone derivatives have the potent activity of inhibiting protease-resistant prion protein accumulation” (J Med Chem, 2007).

Data set [1] has as its system ScN2a. Description: Antiprion activity in ScN2a cells assessed as inhibition of protease-resistant prion protein accumulation. Conditions: Mus musculus. Type of data set: functional, cell-based. Summed up: (§1)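 Mouse N2a cells carrying RML scrapie (ScN2a) or N2a#58 cells carrying Fukuoka-1 (F3), grown in Opti-MEM with 10% FBS. Compound added at passage (10% confluency), cells grown to confluence over 3–4 days, then lysed. Lysates digested with 10 µg/mL proteinase K for 30 min at 37 °C. PrP-res detected by SDS-PAGE/immunoblot with SAF83. IC50 is the concentration halving PrP-res relative to control.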

A short description of data set [2]: Cytotoxicity against mouse F3 cells by MTT assay. Type of data set: cell-based. Conditions: n2a #58 f3. (Tetrazolium assays rely on reduction of a dye to a coloured formazan, in cell work by metabolically active cells.)
A short description of data set [3]: Cytotoxicity against human NB69 cells by MTT assay. The format is cell-based. The conditions noted are these: read-out: LD50 (the source's name).
Data set [4] concerns ScN2a. Nature of the data set: Cytotoxicity against mouse ScN2a cells by MTT assay. The format is cell-based.
Data set [5] can be described thus: Antiprion activity in F3 cells assessed as inhibition of protease-resistant prion protein accumulation. Type of data set: functional, cell-based. Conditions: Mus musculus, N2a #58 F3. Summed up:
as §1

A short description of data set [6]: Hydroxy radical scavenging activity by ESR spin-trapping method. Type of data set: functional. Summed up:
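A mixture of 25 mM H2O2, 25 mM DMPO and compound was UV-irradiated. Hydroxyl radical scavenging was expressed as IC50.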

Data set [7] is described as follows: Superoxide dismutase like activity assessed as inhibition of WST1 tetrazolium formation at 1 mM. Set-up: scale not given: the % may be the effect or the level left. Type of data set: functional. Summed up: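 Xanthine-based photometric kit assay with WST-1 tetrazolium salt. Compound was tested at 1 mM.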
Data set [8] can be described thus: Superoxide dismutase like activity assessed as inhibition of WST1 tetrazolium formation at 1 mM in presence of 2 mM Cu(II). The format is functional. Further details: scale not given: the % may be the effect or the level left.

Each structure is given as a SMILES string.

Turning to `C=CC1CN2CC[C@H]1C[C@H]2[C@H](O)c1ccnc2ccc(OC)cc12` (single isomer, unassigned) [QUININE], the IC50 with ScN2a [1] is 10000 nM.
In the case of `COc1ccc(C2=NN(c3ccccc3)C(=O)C2)cc1`, the Activity (in data set [2]; with ScN2a [4]) was above 100 nM each time. In addition, in data set [3], the CC50 is above 1000 nM.
For `O=C(Nc1ccccc1)C1=NN(c2ccccc2)C(=O)C1`, the Activity (in data set [2]; in the data set on ScN2a [4]) was above 1000 nM each time. Moreover, the CC50 in data set [3] is above 1000 nM. For the same molecule, the figures for the IC50 (with ScN2a [1]; in data set [5]) were 398 nM and 1580 nM, respectively.
Take `C=C[C@H]1CN2CC[C@H]1C[C@@H]2[C@@H](O)c1ccnc2ccc(OC)cc12` [QUINIDINE]: the IC50 in the data set with ScN2a [1] was 5000 nM.
As to `C=C(C)C1=NN(c2ccccc2)C(=O)C1`, the Activity (in data set [2]; with ScN2a [4]) was above 1000 nM in each case. The CC50 in data set [3] is above 1000 nM. The IC50 came to 158 nM with ScN2a [1] and 794 nM in data set [5].
Consider `CC1=NN(c2ccccc2)C(=O)C1C(=O)c1ccccc1` (stereo not drawn), for which the Activity (in data set [2]; in the data set with ScN2a [4]) was above 1000 nM throughout. In data set [3], the CC50 was above 1000 nM. The results for the IC50 (in the data set with ScN2a [1]; in data set [6]; in data set [5]) were 6 nM, 610 nM and 1000 nM, respectively.
Consider `CC1=NN(c2ccccc2)C(=O)C1C1CC1` (stereo not drawn), for which the Activity in data set [2] was above 1000 nM; in data set [7] it was 15.9%; in the data set with ScN2a [4], above 1000 nM; in data set [8] it was 35.4%. Further, the CC50 in data set [3] is above 1000 nM. In data set [6], 720 nM corresponded to half-maximal inhibition (IC50).
On to `O=C1CC(Cc2ccccc2)=NN1c1ccccc1`, for which the Activity (in data set [2]; with ScN2a [4]) was above 1000 nM each time. The CC50 in data set [3] is above 300 nM.
Regarding `CC1=NN(c2ccccc2)C(=O)C1CC(C)C` (stereo not drawn), the Activity (in data set [2]; in the data set with ScN2a [4]) was above 1000 nM each time. In addition, the CC50 in data set [3] is above 1000 nM. For the same molecule, the IC50 in data set [5] turned out to be 16 nM.
Turning to `CC1=NN(C2CCCCC2)C(=O)C1`, the Activity (in data set [2]; with ScN2a [4]) was above 1000 nM each time. In data set [3], the CC50 is above 1000 nM. Also, the values for the IC50 (in the data set with ScN2a [1]; in data set [5]) were 13 nM and 25 nM, respectively.
As to `CC1=NN(c2ccccc2)C(=O)C1c1ccccc1` (stereo not drawn), the Activity (in data set [2]; with ScN2a [4]) was above 100 nM in each case. Besides, the CC50 in data set [3] is above 1000 nM. For the same molecule, the IC50 in the data set on ScN2a [1] came out at 40 nM; in data set [6], 790 nM; in data set [5], 1 nM.
Take `O=C(NC1=NN(c2ccccc2)C(=O)C1)c1ccccc1`: the Activity is above 1000 nM in data set [2], 9.2% in data set [7], above 1000 nM with ScN2a [4] and 3.2% in data set [8]. Also, the CC50 in data set [3] was above 1000 nM. The IC50 in the data set with ScN2a [1] is 2000 nM; in data set [6] it was 220 nM; in data set [5], 1260 nM.
On to `O=C(NC1=NN(c2ccccc2)C(=O)C1)NC1CCCC1`, for which the Activity (in data set [2]; in the data set on ScN2a [4]) was above 1000 nM throughout. Besides, the CC50 in data set [3] is above 1000 nM. For the same molecule, the IC50 in the data set on ScN2a [1] turned out to be 126 nM; in data set [5], 158 nM.
Regarding `O=C1CC(C(F)(F)F)=NN1c1ccccc1`, the Activity is above 1000 nM in data set [2], 13.4% in data set [7], above 1000 nM in the data set with ScN2a [4] and 7.4% in data set [8]. The CC50 in data set [3] is above 1000 nM. Also, the IC50 in the data set with ScN2a [1] was found to be 398 nM; in data set [6], 810 nM; in data set [5], 631 nM.
`COC(=O)NC1=NN(c2ccccc2)C(=O)C1`: the Activity (in data set [2]; with ScN2a [4]) was above 1000 nM in each case. Also, the CC50 in data set [3] is above 1000 nM. Further, the IC50 with ScN2a [1] came to 6 nM; in data set [5], 501 nM.
As to `CC1=NN(c2ccc(Cl)cc2)C(=O)C1`, the Activity (in data set [2]; in the data set on ScN2a [4]) was above 100 nM in each case. Also, the CC50 in data set [3] is above 1000 nM. Further, the IC50 with ScN2a [1] stood at 0.5 nM.
Turning to `O=C(NC1=NN(c2ccccc2)C(=O)C1)Oc1ccccc1`, the Activity is above 1000 nM in data set [2], 5.6% in data set [7], above 1000 nM with ScN2a [4] and 11.6% in data set [8]. Also, half-maximal inhibition in data set [6] (IC50) required 380 nM.
As for `COc1ccc(N2N=C(C)CC2=O)cc1`, the Activity (in data set [2]; in the data set with ScN2a [4]) was above 100 nM throughout. Moreover, the CC50 in data set [3] is above 1000 nM.
In the case of `CC1=NN(c2ccccc2)C(=O)C1` [EDARAVONE], the Activity in data set [7] is 0.6%; in data set [8], 5.7%. Also, the values for the IC50 (in the data set with ScN2a [1]; in data set [6]) were above 1000 nM and 250 nM, respectively.
Consider `O=C1CC(c2ccc([N+](=O)[O-])cc2)=NN1c1ccccc1`, for which the Activity is above 1000 nM in data set [2], 1.8% in data set [7], above 1000 nM in the data set with ScN2a [4] and 11.9% in data set [8]. The CC50 in data set [3] is above 1000 nM. Also, the figures for the IC50 (with ScN2a [1]; in data set [6]; in data set [5]) were 3 nM, 90 nM and 3 nM, respectively.
Regarding `CC1=NN(c2ccccc2)C(=O)C1c1ccccn1` (stereo not drawn), the Activity (in data set [2]; in the data set with ScN2a [4]) was above 1000 nM each time. The CC50 in data set [3] is above 1000 nM. In addition, the 50% inhibitory concentration (IC50) in the data set on ScN2a [1] came to 79 nM; in data set [5], 631 nM.
For `O=C1CC(c2ccccc2)=NN1c1ccccc1`, the Activity (in data set [2]; with ScN2a [4]) was above 100 nM each time. Moreover, the CC50 in data set [3] is above 1000 nM.

As usually defined, the IC50 is the concentration needed to halve the response being measured.
